{"data": "Results from different studies", "SLC10A2": "Ileal sodium/bile acid cotransporter (SLC10A2, Homo sapiens, UniProt Q12908)", "HRH3": "Histamine H3 receptor (HRH3, Homo sapiens, UniProt Q9Y5N1)", "CYP1B1": "Cytochrome P450 1B1 (CYP1B1, Homo sapiens, UniProt Q16678)", "DRD5": "D(1B) dopamine receptor (DRD5, Homo sapiens, UniProt P21918)", "WDR5": "WD repeat-containing protein 5 (WDR5, Homo sapiens, UniProt P61964)", "PDEB1": "Class 1 phosphodiesterase PDEB1 (PDEB1, Trypanosoma brucei, UniProt Q8WQX9)", "Hypoxanthine-guanine-xanthine phosphoribosyltransferase": "Hypoxanthine-guanine-xanthine phosphoribosyltransferase (Plasmodium falciparum, UniProt P20035)"}
{"SMILES": "CC(C(=O)O)c1cccc(C(=O)c2ccccc2)c1 (centres unmarked)", "target": "SLC10A2", "test": "transporter uptake, inhibitor", "Ki [µM]": 178}
{"SMILES": "O=C1CCCc2cc(OCCCN3CCCCC3)ccc21", "target": "HRH3", "test": "ligand displacement, radioligand", "conditions": "cell membranes", "Ki [µM]": 0.068}
{"SMILES": "C#Cc1ccc2c(=O)cc(-c3ccccc3)oc2c1", "target": "CYP1B1", "test": "enzyme activity, inhibitor, fluorescence", "conditions": "6 min, pH 7.6", "Ki [µM]": 0.42}
{"SMILES": "CN(C)c1ccc(/C=C/C=C2\\CCc3cc(OCCCN4CCCCC4)ccc3C2=O)cc1", "target": "HRH3", "test": "ligand displacement, radioligand", "conditions": "cell membranes", "Ki [µM]": 0.094}
{"SMILES": "COc1ccccc1N1CCN(CCCCN2CCc3ccccc3C2=O)CC1", "target": "DRD5", "test": "ligand displacement, radioligand", "Ki [µM]": 6.86}
{"SMILES": "CCCc1ccc(OCCCCCN2CCCCCC2)cc1", "target": "HRH3", "test": "ligand displacement, radioligand", "conditions": "cell membranes", "Ki [µM]": 0.0563}
{"SMILES": "OC[C@@]12C[C@@H]1[C@@H](n1cnc3c(NC(C4CCCC4)C4CCCC4)nc(Cl)cc31)[C@H](O)[C@@H]2O", "target": "DRD5", "test": "cell-free assay, radioligand", "Ki [µM]": 5.1}
{"SMILES": "O=C(NCc1cc(Cl)cc(Cl)c1)c1cccc(Cn2ccnc2)c1", "target": "WDR5", "test": "ligand displacement, FP", "Ki [µM]": 0.681}
{"SMILES": "CCOC(=O)C1=C(C)NC(C)=C(C(=O)OC)C1c1cccc(Cl)c1Cl (centres unmarked)", "target": "SLC10A2", "test": "transporter uptake, inhibitor", "Ki [µM]": 49.7}
{"SMILES": "CCCCCCCC/C=C\\CCCCCCCC(=O)NC(CO)(CO)CO", "target": "DRD5", "test": "ligand displacement, radioligand", "Ki [µM]": "> 10"}
{"SMILES": "COc1ccc(C2=NN(C3CCCCCC3)C(=O)C3CC=CCC23)cc1-c1ccc(C(=O)N2CC[C@@H](O)C2)cc1 (mixture of isomers)", "target": "PDEB1", "test": "enzyme activity, inhibitor", "Ki [µM]": 0.251}
{"SMILES": "CN(C)c1ccc(/C=C2\\CCc3cc(OCCCN4CCCCC4)ccc3C2=O)cc1", "target": "HRH3", "test": "ligand displacement, radioligand", "conditions": "cell membranes", "Ki [µM]": 0.07}
{"SMILES": "O=c1c(O)c(NCC[C@@H](CO)NCc2c[nH]c3c(O)ncnc23)c1=O", "target": "Hypoxanthine-guanine-xanthine phosphoribosyltransferase", "test": "enzyme activity, inhibitor", "conditions": "pH 7.4", "Ki [µM]": "> 20"}
{"SMILES": "COc1ccc(C2=NN(C3CCCCCC3)C(=O)C3CC=CCC23)cc1-c1ccc(C(=O)N2CCC[C@@H]2C(N)=O)cc1 (mixture of isomers)", "target": "PDEB1", "test": "enzyme activity, inhibitor", "Ki [µM]": 0.501}
{"SMILES": "CNC(=C[N+](=O)[O-])NCCSCc1ccc(CN(C)C)o1", "target": "SLC10A2", "test": "transporter uptake, inhibitor", "Ki [µM]": 886}
{"SMILES": "CN1CCN(CCCOc2ccc(Nc3nccc(N4CCN(C)CC4)n3)cc2)CC1", "target": "HRH3", "test": "ligand displacement, radioligand", "conditions": "cell membranes", "Ki [µM]": 0.646}
{"SMILES": "O=c1cc([C@@H](CO)NCc2c[nH]c3c(O)ncnc23)o[nH]1", "target": "Hypoxanthine-guanine-xanthine phosphoribosyltransferase", "test": "enzyme activity, inhibitor", "conditions": "pH 7.4", "Ki [µM]": "> 20"}
{"SMILES": "COc1cc(CNC(=O)c2cccc(CNC3=NCCN3)c2F)cc(OC)c1", "target": "WDR5", "test": "ligand displacement, FP", "Ki [µM]": 1.23}
{"SMILES": "COc1ccc2c(c1)C(=O)N(CCCN1CCN(c3ccccc3OC)CC1)C2", "target": "DRD5", "test": "ligand displacement, radioligand", "Ki [µM]": 8.29}
{"SMILES": "CCCc1ccc(OCCCCCN2CCCCC2)cc1", "target": "HRH3", "test": "ligand displacement, radioligand", "conditions": "cell membranes", "Ki [µM]": 0.048}
{"SMILES": "CCOC(=O)C1=C(COCCN)NC(C)=C(C(=O)OC)C1c1ccccc1Cl (centres unmarked)", "target": "SLC10A2", "test": "transporter uptake, inhibitor", "Ki [µM]": "< 100"}
{"SMILES": "C#Cc1ccccc1-c1cc(=O)c2ccccc2o1", "target": "CYP1B1", "test": "enzyme activity, inhibitor, fluorescence", "conditions": "6 min, pH 7.6", "Ki [µM]": 0.61}
{"SMILES": "CCCCN1CCC(COC(=O)c2ccc(N)c(OCF)c2)CC1", "target": "Beta-2 adrenergic receptor (ADRB2, Homo sapiens, UniProt P07550)", "test": "cell-free assay, radioligand", "Ki [µM]": "> 10"}
{"SMILES": "C#Cc1ccc2cc(-c3ccccc3)c(=O)oc2c1", "target": "CYP1B1", "test": "enzyme activity, inhibitor, fluorescence", "conditions": "6 min, pH 7.6", "Ki [µM]": 1.72}
{"SMILES": "CN(C(=O)[C@@H]1Cc2ccccc2CN1C(=O)c1ccc(Cl)s1)c1ccc(N2CCCCC2=O)cc1", "target": "Coagulation factor X (F10, Homo sapiens, UniProt P00742)", "test": "enzyme activity, inhibitor, absorbance", "Ki [µM]": 28}
{"SMILES": "O=C1CN(CC[C@@H](CO)NCc2c[nH]c3c(O)ncnc23)S(=O)(=O)N1", "target": "Hypoxanthine-guanine-xanthine phosphoribosyltransferase", "test": "enzyme activity, inhibitor", "conditions": "pH 7.4", "Ki [µM]": "> 20"}
{"SMILES": "CCCCNc1cc(C(=O)O)cc(S(N)(=O)=O)c1Oc1ccccc1", "target": "SLC10A2", "test": "transporter uptake, inhibitor", "Ki [µM]": 225}
{"SMILES": "COc1cc(O)c(CC=C(C)C)c(O)c1C(=O)/C=C/c1ccc(O)cc1", "target": "CYP1B1", "test": "enzyme activity, inhibitor, fluorescence", "conditions": "15 min, pH 7.4", "Ki [µM]": 0.17}
{"SMILES": "C#Cc1ccc2oc(-c3ccccc3)cc(=O)c2c1", "target": "CYP1B1", "test": "enzyme activity, inhibitor, fluorescence", "conditions": "6 min, pH 7.6", "Ki [µM]": 0.54}
{"SMILES": "CN(C)c1ccc(/C=C/C=C2\\CCc3ccc(OCCCN4CCCCC4)cc3C2=O)cc1", "target": "HRH3", "test": "ligand displacement, radioligand", "conditions": "cell membranes", "Ki [µM]": 0.101}
{"SMILES": "CCCc1ccc(OCCCCCN2CCCC(C)C2)cc1 (centres unmarked)", "target": "HRH3", "test": "ligand displacement, radioligand", "conditions": "cell membranes", "Ki [µM]": 0.0384}
{"SMILES": "Cc1nc(F)ccc1-c1cc(C(=O)NCc2ccc(Cl)c(Cl)c2)ccc1Cn1ccn(C)c1=N", "target": "WDR5", "test": "ligand displacement, TR-FRET", "Ki [µM]": "> 0.033"}
{"SMILES": "C[C@H]1[C@H](NC(=O)/C(=N\\OC(C)(C)C(=O)O)c2csc(N)n2)C(=O)N1S(=O)(=O)O", "target": "SLC10A2", "test": "transporter uptake, inhibitor", "Ki [µM]": 1850}
{"SMILES": "O=C1c2ccccc2CCN1CCCCN1CCN(c2ccccn2)CC1", "target": "DRD5", "test": "ligand displacement, radioligand", "Ki [µM]": 9.36}
{"SMILES": "NS(=O)(=O)c1cc2c(cc1Cl)NC(C(Cl)Cl)NS2(=O)=O (centres unmarked)", "target": "SLC10A2", "test": "transporter uptake, inhibitor", "Ki [µM]": 377}
{"SMILES": "O=C1CN(C[C@@H](CO)NCc2c[nH]c3c(O)nc(O)nc23)S(=O)(=O)N1", "target": "Hypoxanthine-guanine-xanthine phosphoribosyltransferase", "test": "enzyme activity, inhibitor", "conditions": "pH 7.4", "Ki [µM]": "> 20"}
{"SMILES": "CCc1ccc(CCOc2ccc(CC3SC(=O)NC3=O)cc2)nc1 (centres unmarked)", "target": "SLC10A2", "test": "transporter uptake, inhibitor", "Ki [µM]": "< 100"}
{"SMILES": "O=C1CN(CC[C@@H](CO)NCc2c[nH]c3c(O)nc(O)nc23)S(=O)(=O)N1", "target": "Hypoxanthine-guanine-xanthine phosphoribosyltransferase", "test": "enzyme activity, inhibitor", "conditions": "pH 7.4", "Ki [µM]": "> 20"}
